The results in this text go back to ChEMBL document CHEMBL1148367, “Novel azapeptide inhibitors of hepatitis C virus serine protease” (J Med Chem, 2004).

*1 amine or outer side, *2 acyl side, *3 side chain or, on linkers, in order; H or OH if unused. Where a SMILES comes first, the peptide text is derived from it. [ ]: non-standard residue; d: D form. The star is where a group is joined. NH(1S-phenylpropyl) = CC[C@H](N*)c1ccccc1; NH(1R-phenylethyl) = C[C@@H](N*)c1ccccc1; NH(1S-phenylethyl) = C[C@H](N*)c1ccccc1; X8 = O=C(N(CC(F)(F)F)N[*:1])[*:2]; Hyp = O=C(O)[C@@H]1C[C@@H](O)CN1; NHPiperonyl = c1cc2c(cc1CN*)OCO2; X12 = CCCN(N*)C(=O)NN(C)c1ccccc1; X5 = CC(C)CCN(N[*:1])C(=O)[*:2]; azaNva = CCCN(N[*:1])C(=O)[*:2]; AzaAla = CN(N[*:1])C(=O)[*:2]; X10 = CCCN(N*)C(=O)CCc1ccccc1; X3 = C[C@H](N*)c1cccc2ccccc12; X9 = CCCCCN(N[*:1])C(=O)[*:2]; NMe(benzyl) = CN(Cc1ccccc1)*; X6 = CCCN(N*)C(=S)NCc1ccccc1; X7 = CCCN(N*)C(=O)OCc1ccccc1; X1 = c1ccc2c(c1)CC[C@@H]2N*; X4 = C[C@H](N*)c1ccc(Br)cc1; X14 = C[C@H](N*)c1nnn[nH]1; X11 = C[C@H](N*)C1CCCCC1; X13 = c1ccc2c(c1)CCN2*; NHBn = c1ccc(CN*)cc1; X2 = CCCN(N*)C(N)=O; Bn = c1ccc(C*)cc1

T1 sequence (A3EZJ3 whole entry): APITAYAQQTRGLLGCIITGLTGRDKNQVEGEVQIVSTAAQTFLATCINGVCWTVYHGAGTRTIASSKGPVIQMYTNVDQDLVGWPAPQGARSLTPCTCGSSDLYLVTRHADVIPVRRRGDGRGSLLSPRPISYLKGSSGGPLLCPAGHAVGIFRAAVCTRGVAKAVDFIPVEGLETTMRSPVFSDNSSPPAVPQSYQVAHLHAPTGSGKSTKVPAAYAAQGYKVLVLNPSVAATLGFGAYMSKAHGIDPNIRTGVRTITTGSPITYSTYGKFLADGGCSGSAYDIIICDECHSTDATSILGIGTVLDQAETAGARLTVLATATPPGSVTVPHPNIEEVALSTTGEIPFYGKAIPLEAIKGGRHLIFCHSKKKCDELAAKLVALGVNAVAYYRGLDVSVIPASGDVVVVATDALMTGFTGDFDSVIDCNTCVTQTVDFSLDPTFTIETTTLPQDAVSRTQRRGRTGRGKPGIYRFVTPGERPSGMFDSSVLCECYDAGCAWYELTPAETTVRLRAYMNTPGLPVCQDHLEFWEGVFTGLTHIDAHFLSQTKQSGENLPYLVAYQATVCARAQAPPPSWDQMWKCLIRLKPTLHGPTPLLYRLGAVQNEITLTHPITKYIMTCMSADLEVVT

One experiment addresses T1, NS3 (Hepatitis C virus, UniProt A3EZJ3). The experiment can be described thus: Inhibitory concentration against Hepatitis C virus serine protease. Set-up: species or system Hepacivirus hominis.
Take `CCC[C@@H](NC(=O)[C@@H]1C[C@@H](OCc2ccccc2)CN1C(=O)[C@@H](NC(=O)[C@@H](NC(=O)[C@@H](CCC(=O)O)NC(=O)[C@H](CC(=O)O)NC(C)=O)[C@@H](C)CC)C(C)C)C(=O)O`: the half-maximal inhibitory concentration (IC50) (as a rule, the concentration that gives 50% inhibition) is 34000 nM. Still for that read-out and setting: next, `CC[C@H](C)[C@H](NC(=O)[C@@H](CCC(=O)O)NC(=O)[C@H](CC(=O)O)NC(C)=O)C(=O)N[C@H](C(=O)N1C[C@H](OCc2ccccc2)C[C@H]1C(=O)NN(CC(C)C)C(=O)N[C@@H](C)c1ccccc1)C(C)C`: 2400 nM; `CCC(CC)N(NC(=O)[C@@H]1C[C@@H](OCc2ccccc2)CN1C(=O)[C@@H](NC(=O)[C@@H](NC(=O)[C@@H](CCC(=O)O)NC(=O)[C@H](CC(=O)O)NC(C)=O)[C@@H](C)CC)C(C)C)C(=O)N[C@@H](C)c1ccccc1`: 4100 nM. The same measure, in the same setting: the result for `CCCCN(NC(=O)[C@@H]1C[C@@H](OCc2ccccc2)CN1C(=O)[C@@H](NC(=O)[C@@H](NC(=O)[C@@H](CCC(=O)O)NC(=O)[C@H](CC(=O)O)NC(C)=O)[C@@H](C)CC)C(C)C)C(=O)N[C@@H](C)c1ccccc1` reads 99 nM. On the same count and under the same terms, the result for `CC[C@H](C)[C@H](NC(=O)[C@@H](CCC(=O)O)NC(=O)[C@H](CC(=O)O)NC(C)=O)C(=O)N[C@H](C(=O)N1C[C@H](OCc2ccccc2)C[C@H]1C(=O)NN(CC)C(=O)N[C@@H](C)c1ccccc1)C(C)C` reads 85 nM; that for `CCC[C@H](NC(=O)[C@@H]1C[C@@H](OCc2ccccc2)CN1C(=O)[C@@H](NC(=O)[C@@H](NC(=O)[C@@H](CCC(=O)O)NC(=O)[C@H](CC(=O)O)NC(C)=O)[C@@H](C)CC)C(C)C)C(N)=O`, 26000 nM; that for `CCC[C@H](NC(=O)[C@@H]1C[C@@H](OCc2ccccc2)CN1C(=O)[C@@H](NC(=O)[C@@H](NC(=O)[C@@H](CCC(=O)O)NC(=O)[C@H](CC(=O)O)NC(C)=O)[C@@H](C)CC)C(C)C)C(=O)O`, 600 nM. The compound `CCCN(NC(=O)[C@@H]1C[C@@H](OCc2ccccc2)CN1C(=O)[C@@H](NC(=O)[C@@H](NC(=O)[C@@H](CCC(=O)O)NC(=O)[C@H](CC(=O)O)NC(C)=O)[C@@H](C)CC)C(C)C)C(N)=O` (Ac-D[dE]IV[Hyp](Bn)-X2) gave a half-inhibitory concentration (IC50) of 17500 nM.

Consider `CCCN(NC(=O)[C@@H]1C[C@@H](OCc2ccccc2)CN1C(=O)[C@@H](NC(=O)[C@@H](NC(=O)[C@@H](CCC(=O)O)NC(=O)[C@H](CC(=O)O)NC(C)=O)[C@@H](C)CC)C(C)C)C(=S)NCc1ccccc1` (Ac-D[dE]IV[Hyp](Bn)-X6), for which 4200 nM corresponded to half-maximal inhibition (IC50). Same read-out and setting: the result for `CCCN(NC(=O)[C@@H]1C[C@@H](OCc2ccccc2)CN1C(=O)[C@@H](NC(=O)[C@@H](NC(=O)[C@@H](CCC(=O)O)NC(=O)[C@H](CC(=O)O)NC(C)=O)[C@@H](C)CC)C(C)C)C(=O)OCc1ccccc1` (Ac-D[dE]IV[Hyp](Bn)-X7) reads 800 nM; that for `CCCN(NC(=O)[C@@H]1C[C@@H](OCc2ccccc2)CN1C(=O)[C@@H](NC(=O)[C@@H](NC(=O)[C@@H](CCC(=O)O)NC(=O)[C@H](CC(=O)O)NC(C)=O)[C@@H](C)CC)C(C)C)C(=O)CCc1ccccc1` (Ac-D[dE]IV[Hyp](Bn)-X10), 710 nM. `CCCN(NC(=O)[C@@H]1C[C@@H](OCc2ccccc2)CN1C(=O)[C@@H](NC(=O)[C@@H](NC(=O)[C@@H](CCC(=O)O)NC(=O)[C@H](CC(=O)O)NC(C)=O)[C@@H](C)CC)C(C)C)C(=O)NN(C)c1ccccc1` (Ac-D[dE]IV[Hyp](Bn)-X12): the IC50 was determined as 480 nM. `CC[C@H](C)[C@H](NC(=O)[C@@H](CCC(=O)O)NC(=O)[C@H](CC(=O)O)NC(C)=O)C(=O)N[C@H](C(=O)N1C[C@H](OCc2ccccc2)C[C@H]1C(=O)NN(C)C(=O)N[C@@H](C)c1ccccc1)C(C)C` (Ac-D[dE]IV[Hyp](Bn)[AzaAla]-{NH(1S-phenylethyl)}) had a 50% inhibitory concentration (IC50) of 430 nM. On the same count and under the same terms, next, `CC[C@H](C)[C@H](NC(=O)[C@@H](CCC(=O)O)NC(=O)[C@H](CC(=O)O)NC(C)=O)C(=O)N[C@H](C(=O)N1C[C@H](OCc2ccccc2)C[C@H]1C(=O)NN(CCC(C)C)C(=O)N[C@@H](C)c1ccccc1)C(C)C` (Ac-D[dE]IV[Hyp](Bn)[X5]-{NH(1S-phenylethyl)}): 5700 nM. Same read-out and setting: the result for `CC[C@H](C)[C@H](NC(=O)[C@@H](CCC(=O)O)NC(=O)[C@H](CC(=O)O)NC(C)=O)C(=O)N[C@H](C(=O)N1C[C@H](OCc2ccccc2)C[C@H]1C(=O)NN(CC(F)(F)F)C(=O)N[C@@H](C)c1ccccc1)C(C)C` (Ac-D[dE]IV[Hyp](Bn)[X8]-{NH(1S-phenylethyl)}) reads 340 nM; that for `CCCCCN(NC(=O)[C@@H]1C[C@@H](OCc2ccccc2)CN1C(=O)[C@@H](NC(=O)[C@@H](NC(=O)[C@@H](CCC(=O)O)NC(=O)[C@H](CC(=O)O)NC(C)=O)[C@@H](C)CC)C(C)C)C(=O)N[C@@H](C)c1ccccc1` (Ac-D[dE]IV[Hyp](Bn)[X9]-{NH(1S-phenylethyl)}), 490 nM; that for `CCCN(NC(=O)[C@@H]1C[C@@H](OCc2ccccc2)CN1C(=O)[C@@H](NC(=O)[C@@H](NC(=O)[C@@H](CCC(=O)O)NC(=O)[C@H](CC(=O)O)NC(C)=O)[C@@H](C)CC)C(C)C)C(=O)NCc1ccccc1` (Ac-D[dE]IV[Hyp](Bn)[azaNva]-NHBn), 590 nM. `CCCN(NC(=O)[C@@H]1C[C@@H](OCc2ccccc2)CN1C(=O)[C@@H](NC(=O)[C@@H](NC(=O)[C@@H](CCC(=O)O)NC(=O)[C@H](CC(=O)O)NC(C)=O)[C@@H](C)CC)C(C)C)C(=O)NCc1ccc2c(c1)OCO2` (Ac-D[dE]IV[Hyp](Bn)[azaNva]-NHPiperonyl) came in with an IC50 of 500 nM. The IC50 values of the last two compounds are within 1.5-fold of each other. Still for that read-out and setting: next, `CCCN(NC(=O)[C@@H]1C[C@@H](OCc2ccccc2)CN1C(=O)[C@@H](NC(=O)[C@@H](NC(=O)[C@@H](CCC(=O)O)NC(=O)[C@H](CC(=O)O)NC(C)=O)[C@@H](C)CC)C(C)C)C(=O)N[C@H]1CCc2ccccc21` (Ac-D[dE]IV[Hyp](Bn)[azaNva]-X1): 100 nM; `CCCN(NC(=O)[C@@H]1C[C@@H](OCc2ccccc2)CN1C(=O)[C@@H](NC(=O)[C@@H](NC(=O)[C@@H](CCC(=O)O)NC(=O)[C@H](CC(=O)O)NC(C)=O)[C@@H](C)CC)C(C)C)C(=O)N[C@@H](C)c1cccc2ccccc12` (Ac-D[dE]IV[Hyp](Bn)[azaNva]-X3): 490 nM; `CCCN(NC(=O)[C@@H]1C[C@@H](OCc2ccccc2)CN1C(=O)[C@@H](NC(=O)[C@@H](NC(=O)[C@@H](CCC(=O)O)NC(=O)[C@H](CC(=O)O)NC(C)=O)[C@@H](C)CC)C(C)C)C(=O)N[C@@H](C)c1ccc(Br)cc1` (Ac-D[dE]IV[Hyp](Bn)[azaNva]-X4): 72 nM. `CCCN(NC(=O)[C@@H]1C[C@@H](OCc2ccccc2)CN1C(=O)[C@@H](NC(=O)[C@@H](NC(=O)[C@@H](CCC(=O)O)NC(=O)[C@H](CC(=O)O)NC(C)=O)[C@@H](C)CC)C(C)C)C(=O)N[C@@H](C)C1CCCCC1` (Ac-D[dE]IV[Hyp](Bn)[azaNva]-X11) registered an IC50 of 420 nM. On the same count and under the same terms, the result for `CCCN(NC(=O)[C@@H]1C[C@@H](OCc2ccccc2)CN1C(=O)[C@@H](NC(=O)[C@@H](NC(=O)[C@@H](CCC(=O)O)NC(=O)[C@H](CC(=O)O)NC(C)=O)[C@@H](C)CC)C(C)C)C(=O)N1CCc2ccccc21` (Ac-D[dE]IV[Hyp](Bn)[azaNva]-X13) reads 4400 nM; that for `CCCN(NC(=O)[C@@H]1C[C@@H](OCc2ccccc2)CN1C(=O)[C@@H](NC(=O)[C@@H](NC(=O)[C@@H](CCC(=O)O)NC(=O)[C@H](CC(=O)O)NC(C)=O)[C@@H](C)CC)C(C)C)C(=O)N[C@@H](C)c1nnn[nH]1` (Ac-D[dE]IV[Hyp](Bn)[azaNva]-X14), 860 nM.

`CCCN(NC(=O)[C@@H]1C[C@@H](OCc2ccccc2)CN1C(=O)[C@@H](NC(=O)[C@@H](NC(=O)[C@@H](CCC(=O)O)NC(=O)[C@H](CC(=O)O)NC(C)=O)[C@@H](C)CC)C(C)C)C(=O)N[C@H](C)c1ccccc1` (Ac-D[dE]IV[Hyp](Bn)[azaNva]-{NH(1R-phenylethyl)}) came in with an IC50 of 4300 nM. Compound `CCCN(NC(=O)[C@@H]1C[C@@H](OCc2ccccc2)CN1C(=O)[C@@H](NC(=O)[C@@H](NC(=O)[C@@H](CCC(=O)O)NC(=O)[C@H](CC(=O)O)NC(C)=O)[C@@H](C)CC)C(C)C)C(=O)N[C@@H](CC)c1ccccc1` (Ac-D[dE]IV[Hyp](Bn)[azaNva]-{NH(1S-phenylpropyl)}) yielded an IC50 of 440 nM. For `CCCN(NC(=O)[C@@H]1C[C@@H](OCc2ccccc2)CN1C(=O)[C@@H](NC(=O)[C@@H](NC(=O)[C@@H](CCC(=O)O)NC(=O)[C@H](CC(=O)O)NC(C)=O)[C@@H](C)CC)C(C)C)C(=O)N(C)Cc1ccccc1` (Ac-D[dE]IV[Hyp](Bn)[azaNva]-{NMe(benzyl)}), it took 8400 nM to reach half-maximal inhibition (IC50).

For the next experiment, the target named is T1, NS3. Description: Inhibitory concentration against Hepatitis C virus NS3 serine protease. Set-up: species or system Hepacivirus hominis. In short, it runs like this:
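HCV NS3 serine protease IC50 from the group's in-house protease assay, run as previously described. Each reported value is the mean of at least four determinations.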
Turning to Ac-DDIVPC-OH, half-maximal inhibition (IC50) was put at 43000 nM.
